Data taken from ChEMBL document CHEMBL4316620, “Dihydropyrrolones as bacterial quorum sensing inhibitors” (Bioorg Med Chem Lett, 2019).
Active and inactive are the calls of the source. The rule behind the calls is not given here.

Experiments:
[1] = Inhibition of quorum sensing system in Pseudomonas aeruginosa MH602 PlasB::gfp at 250 uM incubated for 15 hrs by GFP reporter gene assay
Method in brief: (§1)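 Reporter strain P. aeruginosa PlasB::gfp (PAMH602) makes its own AHL; lasB promoter drives GFP-ASV. Cultures incubated with compound over 250–31.25 µM at 37 °C for 15 h, then GFP fluorescence read at 535 nm. QSI expressed as % relative to untreated PAMH602 negative control. Furanone positive control.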

[2] = Inhibition of quorum sensing system in Pseudomonas aeruginosa MH602 PlasB::gfp at 125 uM incubated for 15 hrs by GFP reporter gene assay; method in brief: as §1
[3] = Inhibition of quorum sensing system in Pseudomonas aeruginosa MH602 PlasB::gfp at 62.5 uM incubated for 15 hrs by GFP reporter gene assay; method in brief: as §1
[4] = Inhibition of quorum sensing system in Pseudomonas aeruginosa MH602 PlasB::gfp at 31.25 uM incubated for 15 hrs by GFP reporter gene assay; method in brief: as §1
Pseudomonas aeruginosa [5] = assay: Toxicity in Pseudomonas aeruginosa MH602 PlasB::gfp assessed as inhibition of bacterial growth at 250 uM incubated for 15 hrs by spectrophotometry; assay type: organism-based; details: MH602, 15 h, read-out: GI
Pseudomonas aeruginosa [6] = assay: Toxicity in Pseudomonas aeruginosa MH602 PlasB::gfp assessed as inhibition of bacterial growth at 125 uM incubated for 15 hrs by spectrophotometry; assay type: organism-based; details: MH602, 15 h, read-out: GI
Pseudomonas aeruginosa [7] = assay: Toxicity in Pseudomonas aeruginosa MH602 PlasB::gfp assessed as inhibition of bacterial growth at 62.5 uM incubated for 15 hrs by spectrophotometry; assay type: organism-based; details: MH602, 15 h, read-out: GI
Pseudomonas aeruginosa [8] = assay: Toxicity in Pseudomonas aeruginosa MH602 PlasB::gfp assessed as inhibition of bacterial growth at 31.25 uM incubated for 15 hrs by spectrophotometry; assay type: organism-based; details: MH602, 15 h, read-out: GI
Pseudomonas aeruginosa [9] = assay: Inhibition of biofilm formation in Pseudomonas aeruginosa PAO1 at 250 uM incubated for 6 hrs by crystal violet staining based method; assay type: functional; details: for inhibition at 250 µM: PAO1, 6 h
Method in brief: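 P. aeruginosa PA01 biofilm. Cultures grown with or without test compound for 6 h. Biofilm biomass quantified by crystal violet staining (OD550). % inhibition calculated relative to DMSO control.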

Row | Structure (SMILES) | inhibition [1] | inhibition [2] | inhibition [3] | inhibition [4] | inhibition at 250 µM (Pseudomonas aeruginosa [5]) | inhibition at 125 µM (Pseudomonas aeruginosa [6]) | inhibition at 62.5 µM (Pseudomonas aeruginosa [7]) | inhibition at 31.25 µM (Pseudomonas aeruginosa [8]) | inhibition at 250 µM (Pseudomonas aeruginosa [9]) | inhibition (Pseudomonas aeruginosa [9])
1 | C=C1C(c2ccccc2F)=CC(=O)N1c1cccc(Cl)c1 | 64.4% | 57.3% | 49.6% | 38.7% | ≤ 15% | ≤ 15% | ≤ 15% | ≤ 15% | 46.9% | 
2 | C=C1C(c2ccc(Br)cc2)=CC(=O)N1c1cccc(F)c1 | 50.9% | 49.1% | 47.7% | 5.8% | ≤ 15% | ≤ 15% | ≤ 15% | ≤ 15% | 29.3% | 
3 | C=C1NC(=O)C=C1c1cccc(F)c1 | 72.8% | 66.5% | 52.9% | 39.5% | ≤ 15% | ≤ 15% | ≤ 15% | ≤ 15% | 55.2% | 
4 | O=C1C=C(c2ccccc2F)CN1 | 67.9% | 48.8% | 30.5% | 24.4% | ≤ 15% | ≤ 15% | ≤ 15% | ≤ 15% | 10.9% | 
5 | C=C1C(c2ccc(Br)cc2)=CC(=O)N1c1cccc(Br)c1 | 73.2% | 60.3% | 37.7% | 12.6% | ≤ 15% | ≤ 15% | ≤ 15% | ≤ 15% | 47.1% | 
6 | COc1ccc(C2=CC(=O)NC2)cc1 | 66.5% | 48.5% | 27.2% | 26.9% | ≤ 15% | ≤ 15% | ≤ 15% | ≤ 15% |  | inactive
7 | C=C1C(c2ccc(Br)cc2)=CC(=O)N1c1ccc(OC)cc1 | 73.3% | 61.8% | 32.1% | 14.4% | ≤ 15% | ≤ 15% | ≤ 15% | ≤ 15% | 54.9% | 
8 | C=C1NC(=O)C(C)=C1c1ccc(F)cc1 | 66.5% | 59.9% | 32.1% | 26.3% | ≤ 15% | ≤ 15% | ≤ 15% | ≤ 15% | 4.4% | 
9 | O=C1C=C(Br)/C(=C/Br)O1 | 87.5% | 83.1% | 77% | 65.9% | > 30% | > 30% | > 30% | 15 to 30% | 87.9% | 
10 | O=C1C=C(c2ccccc2)CN1 | 57.7% | 60.8% | 32.4% | 31.7% | ≤ 15% | ≤ 15% | ≤ 15% | ≤ 15% | 14.4% | 
11 | C=C1C(c2ccccc2F)=CC(=O)N1c1ccc(Br)cc1 | 60.7% | 54.9% | 48.4% | 39.7% | ≤ 15% | ≤ 15% | ≤ 15% | ≤ 15% | 49.2% | 
12 | C=C1C(c2ccccc2F)=CC(=O)N1c1ccc(C)cc1 | 65% | 62.8% | 53.3% | 29.6% | ≤ 15% | ≤ 15% | ≤ 15% | ≤ 15% | 49.3% | 
13 | C=C1NC(=O)C=C1c1ccc(C(=O)O)cc1 | 68% | 50.8% | 33.6% | 19.6% | ≤ 15% | ≤ 15% | ≤ 15% | ≤ 15% | 12.9% | 
14 | C=C1C(c2ccccc2F)=CC(=O)N1c1ccc(Cl)cc1 | 59.4% | 57.9% | 51.6% | 36.2% | ≤ 15% | ≤ 15% | ≤ 15% | ≤ 15% | 46.5% | 
15 | O=C1C=C(c2ccc(Br)cc2)CN1 | 65.9% | 42.8% | 25% | 21.9% | ≤ 15% | ≤ 15% | ≤ 15% | ≤ 15% |  | inactive
16 | C=C1NC(=O)C=C1c1ccc(Cl)cc1 | 73.8% | 64.6% | 49.4% | 33.3% | ≤ 15% | ≤ 15% | ≤ 15% | ≤ 15% | 60.9% | 
17 | O=C1C=C(c2ccsc2)CN1 | 72.1% | 49.3% | 26.6% | 24.7% | ≤ 15% | ≤ 15% | ≤ 15% | ≤ 15% |  | inactive
18 | C=C1NC(=O)C=C1c1ccc(CC)cc1 | 67.9% | 59.6% | 35.1% | 32.5% | ≤ 15% | ≤ 15% | ≤ 15% | ≤ 15% | 38.9% | 
19 | O=C1C=C(c2cccc(F)c2)CN1 | 67.2% | 45.5% | 24% | 22.4% | ≤ 15% | ≤ 15% | ≤ 15% | ≤ 15% | 21.4% | 
20 | C=C1NC(=O)C=C1c1ccccc1F | 72% | 69.7% | 58.3% | 37.8% | ≤ 15% | ≤ 15% | ≤ 15% | ≤ 15% | 51.3% | 
21 | C=C1C(c2ccc(Br)cc2)=CC(=O)N1c1ccc(F)cc1 | 57.9% | 49.7% | 34.5% | 9.23% | ≤ 15% | ≤ 15% | ≤ 15% | ≤ 15% | 27.7% | 
